Test results from ChEMBL document CHEMBL2034958, “Peptidolipins B-F, antibacterial lipopeptides from an ascidian-derived Nocardia sp” (2012).
≈ marks a conversion by molar mass, not a printed value. Calls of active or inactive are those of the source. No cut-off for these calls is given here.

Experiments:
[1] = test system: Staphylococcus aureus; assay: Bacteriostatic activity against methicillin-resistant Staphylococcus aureus ATCC 33591 after 18 hrs; format: functional, organism-based
Method in brief: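 After the 18 h, 33 °C microdilution MIC plate, a sterile swab dipped into each well showing growth inhibition was inoculated onto an LB plate to tell bactericidal from bacteriostatic action.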

[2] = test system: Staphylococcus aureus; assay: Antibacterial activity against methicillin-resistant Staphylococcus aureus ATCC 33591 after 18 hrs; format: functional; conditions: ATCC 33591, 18 h
Method in brief: (§1)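 Dilution susceptibility test for aerobic bacteria. Compounds dissolved in DMSO and serially diluted to 10 concentrations (0.125–64 μg/mL) in 96-well plates, run in triplicate. Vancomycin served as control, with six untreated media controls per plate. Incubation at 33 °C for 18 h; MIC read as the lowest concentration inhibiting visible growth.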

[3] = test system: Staphylococcus aureus; assay: Bacteriostatic activity against methicillin-susceptible Staphylococcus aureus ATCC 29213 after 18 hrs; format: functional, organism-based
Method in brief: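 Broth dilution susceptibility test for aerobic bacteria against MSSA ATCC 29213. Compounds in DMSO, serially diluted to 10 concentrations (0.125−64 μg/mL) in 96-well plates, tested in triplicate with vancomycin control and six untreated media controls per plate. Incubated at 33 °C for 18 h. MIC was the lowest concentration without visible growth. Inhibited wells were swabbed onto LB plates to distinguish bacteriostatic from bactericidal.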

[4] = test system: Staphylococcus aureus; assay: Antibacterial activity against methicillin-susceptible Staphylococcus aureus ATCC 29213 after 18 hrs; format: functional; conditions: ATCC 29213, 18 h; method in brief: as §1

| SMILES | Activity [1] | MIC [2] | Activity [3] | MIC [4] |
| --- | --- | --- | --- | --- |
| CCCCCCCCCCCCCCCCCCCCCCC[C@@H]1CC(=O)N[C@H]([C@H](C)O)C(=O)N[C@@H](C(C)C)C(=O)N[C@@H](C)C(=O)N2CCC[C@@H]2C(=O)N[C@H]([C@@H](C)CC)C(=O)N[C@@H](C(C)C)C(=O)N[C@@H]([C@@H](C)OC)C(=O)O1 [PEPTIDOLIPIN B] | Active | 64 µg/mL (≈ 58.7 µM) | Active | – |
| CCCCCCCCCCCCCCCCCCCCCCCCC[C@@H]1CC(=O)N[C@H]([C@H](C)O)C(=O)N[C@@H](C(C)C)C(=O)N[C@@H](C)C(=O)N2CCC[C@@H]2C(=O)N[C@H]([C@@H](C)CC)C(=O)N[C@@H](C(C)C)C(=O)N[C@@H]([C@@H](C)OC)C(=O)O1 [PEPTIDOLIPIN C] | – | > 64 µg/mL | – | > 64 µg/mL |
| CCCCCCCCCCCCCCCCCCCCCCCCCCC[C@@H]1CC(=O)N[C@H]([C@H](C)O)C(=O)N[C@@H](C(C)C)C(=O)N[C@@H](C)C(=O)N2CCC[C@@H]2C(=O)N[C@H]([C@@H](C)CC)C(=O)N[C@@H](C(C)C)C(=O)N[C@@H]([C@@H](C)OC)C(=O)O1 [PEPTIDOLIPIN D] | – | > 64 µg/mL | – | > 64 µg/mL |
| CCCCCCCC/C=C\CCCCCCCCCCCCCCC[C@@H]1CC(=O)N[C@H]([C@H](C)O)C(=O)N[C@@H](C(C)C)C(=O)N[C@@H](C)C(=O)N2CCC[C@@H]2C(=O)N[C@H]([C@@H](C)CC)C(=O)N[C@@H](C(C)C)C(=O)N[C@@H]([C@@H](C)OC)C(=O)O1 [PEPTIDOLIPIN E] | Active | – | Active | 64 µg/mL (≈ 57.3 µM) |
